Mot1-301 SUMO: SUMOylation pathway inhibition by Mot1-301 growth rescue. S. cerevisiae Mot1-301 growth rescue, ATP luminescence, 38.5C; percent above DMSO median, 100 means doubled. growth rescue, % at 18.8 µM. actives 1% (n = 320,000). AID 2716;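 active = every valid replicate shows activation above 250% relative to neutral control wells; inactive = the rest, any valid replicate at or below 250%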;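 also: OY570 slx delta 5 strain wells were the positive control but not used for scaling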
FID counter: fluorescent intercalator displacement, NS3 helicase counter-screen; DNA fluorescent intercalator displacement, fluorescence; inhibition, % at 7.9 µM; actives 0.17% (n = 290,000); AID 1845; in the data active = inhibition above about 37%;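 also: 0% = vehicle and 100% = reference compound; higher means more ethidium bromide displaced from hairpin DNA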
IMP-1 inhibitor: blocks Pseudomonas aeruginosa IMP-1 metallo-beta-lactamase; AID 1556; actives 0.45% (n = 290,000); purified IMP-1, nitrocefin hydrolysis, epi-absorbance fluorescence; inhibition, % at 5.6 µM;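 active = inhibition above the mean plus 3 SD of all compounds in the same screening run, cut at about 4.5% in these data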;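 also: 0% = IMP-1 with DMSO and 100% = DMSO wells lacking enzyme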
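System – purified recombinant IMP-1 beta-lactamase · Input – IMP-1 dispensed at 0.2 nM · Timing – 15 min preincubation plus 25 min reaction at 25 °C · Signal – Epi-absorbance fluorescence, 480 nm excitation, 530 nm emission · Measure – percent IMP-1 inhibition derived from blank-referenced optical density · Controls – Enzyme-plus-DMSO low control, enzyme-free DMSO high control · Replication – singlicate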
VIM-2 inhibitor: inhibitors of Pseudomonas aeruginosa VIM-2 metallo-beta-lactamase; inhibition, % at 5.6 µM; purified VIM-2, nitrocefin hydrolysis, epi-absorbance fluorescence; actives 0.89% (n = 290,000); AID 1527;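 active = inhibition above the mean of all tested compounds plus 3 SD, cutoff set per screening run, cut at about 7.5% in these data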;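 also: red hydrolysis product quenches plate fluorescence so inhibitors raise well fluorescence; 0% = enzyme with DMSO and 100% = DMSO without enzyme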
UBC9 SUMO inh: inhibitors of human SUMOylation (UBC9). P63279. HTRF SUMOylation assay, SAE1/SAE2 + UBC9, in vitro. inhibition, % at 35 µM. actives 0.36% (n = 290,000); in the data active = inhibition above about 50%, passing the limit was not always enough
Target sequence (P63279 whole entry, looked up): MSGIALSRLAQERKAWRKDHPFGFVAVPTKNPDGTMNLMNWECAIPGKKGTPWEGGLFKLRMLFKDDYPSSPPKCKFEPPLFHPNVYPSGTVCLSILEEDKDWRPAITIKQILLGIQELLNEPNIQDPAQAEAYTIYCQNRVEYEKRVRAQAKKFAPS
NALP1 inh: inhibitors of NALP1 inflammasome in yeast | AID 2071 | actives 0.61% (n = 280,000) | inhibition, % at 10 µM | S. cerevisiae NALP1/ASC/caspase-1 growth, X-gal OD620, 72 h; in the data active = inhibition mostly above about 24%, no sharp cut-off; inactive = mostly below about 32%
Yeast Mot1 SUMO: yeast SUMO pathway inhibition in dose response. S. cerevisiae Mot1-301 galactose growth, ATP luminescence, 24 h; -100 = growth of slx-deleted rescue strain. shares compounds with Mot1-301 SUMO. growth activity, percent, % at 42 µM. AID 493004. 2,300 tested, under 10 active;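 active = Signal drops as the depositor expects, and the fitted half-maximal dose is no more than ten times the top valid tested dose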;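 also: more negative values mean stronger growth rescue toward the control strain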
The depositor's hits bear a star; · = no result given; + = active, no number. Shown are actives, neighbours in structure and some others; about 2.9% of the full set was active somewhere.

SMILES	Mot1-301 SUMO	FID counter	IMP-1 inhibitor	VIM-2 inhibitor	UBC9 SUMO inh	NALP1 inh	Yeast Mot1 SUMO
On1c(-c2ccccc2Cl)nc2ccccc21	-1.7	-7.2	-4.0	-3.0	11.7	26.3	·
C=CCNc1nnc(SC2CC(=O)N(c3ccc(OCCC)cc3)C2=O)s1 (centres undefined)	+	-7.3	-1.1	-1.9	12.8	-27.9	-1.8
O=C(Nc1ccc(Cl)cc1)Nc1ccc(Cl)c(Cl)c1	15.1	·	·	·	·	·	·
N#Cc1ccc(C23CC4(C2)[C@H](CN(Cc2ccc(C(F)(F)F)cc2)[C@@H]4c2ccccc2)C3c2ccc(C(F)(F)F)cc2)cc1 (some centres undefined)	427.5*	·	·	·	-19.5	·	-0.2
Cc1ccccc1-n1c(-c2cccnc2)n[nH]c1=S	+	-7.0	-2.6	2.1	16.8	-13.0	0.4
CC(NC(=O)C1CCCCC1)C(=O)NC1=NCCS1 (centres undefined)	566.5*	-1.6	-4.2	-4.1	4.3	2.1	0.4
COC(=O)Cc1nc(Nc2ccccc2)sc1C	15.5	-6.2	-1.9	-2.2	0.4	22.2	·
Cc1cccc(NS(=O)(=O)c2cccc(C(=O)N3CCC3)c2)c1	-1.9	·	·	·	·	·	·
O=C(NCc1cccs1)C1CCCN1C(=O)Nc1ccccc1Cl (centres undefined)	-4.7	-2.2	-3.7	-1.3	7.5	1.1	·
CCC(C)NC(=O)c1ccccc1NC(=O)c1ccc(CSc2ccccc2)cc1 (centres undefined)	-0.8	-4.7	-0.7	-1.6	-8.8	40.9	·
O=C(Nc1cccc(F)c1)OC(CN1CCCCC1)C(F)(F)F (centres undefined)	-2.0	1.4	-1.6	-3.4	-17.3	-2.2	·
CN1CCCCC1=NCCCn1cnc2c1c(=O)n(C)c(=O)n2C	601.9*	6.5	-2.0	-0.6	0.4	-10.6	0.5
O=[N+]([O-])c1ccc(N/N=C/c2cccc(O)c2)cc1	483.5*	20.8	-1.2	-2.4	10.2	8.8	-2.1
COc1cc(S(=O)(=O)N2CCN(c3ccccc3)CC2)ccc1F	646.6*	4.2	-2.3	-3.7	4.1	-2.7	0.1
NC1=NC2(CCCC2)N=C(Nc2ccccc2)N1	722.4*	-0.9	-1.9	-4.6	0.8	6.2	0.2
COC(CNC(=O)c1cn(C)c2ccc(S(=O)(=O)N3CCOCC3)cc2c1=O)OC	606.0*	-9.0	-3.8	-1.4	11.6	5.8	0.4
CCn1c(=O)c2cc(C(=O)N3CCOCC3)sc2c2ccccc21	-1.9	-24.1	-3.2	4.9	4.2	-19.0	·
Cc1cc(C)nc(SCC(=O)Nc2cc(C)on2)n1	17.2	-3.3	-2.5	-2.2	8.6	15.6	·
Nc1nc(SCc2nc3scc(-c4cccs4)c3c(=O)[nH]2)n[nH]1	+	-0.7	-4.2	-2.3	-5.6	1.3	0.3
CC1=C/C(=N\OS(=O)(=O)c2ccccc2)C(C(C)C)=CC1=O	413.2*	-1.8	-1.9	-4.5	-0.3	102.3*	-2.8
Cc1c(C(c2ccccc2Br)c2c(C)n(C)n(-c3ccccc3)c2=O)c(=O)n(-c2ccccc2)n1C	31.3	-33.6	-3.8	-3.3	8.3	-3.8	·
COCCC(=O)N(Cc1ccc2c(c1)OCO2)C(C(=O)NC1CCCCC1)c1ccncc1 (centres undefined)	67.6	-13.4	-3.1	-2.8	-35.5	1.4	·
COCCCNC(=O)c1cc2cc([N+](=O)[O-])cc(OC)c2oc1=O	405.8*	-20.4	1.3	2.0	0.0	-28.9	0.9
CCOc1ccccc1/C=N/N1CCN(Cc2ccccc2)CC1	-10.2	-6.9	2.9	0.5	20.1	20.7	·
Cc1cc(C)c(S(=O)(=O)c2cccc(C)c2C)c(=O)[nH]1	414.6*	-6.0	-0.2	-0.9	19.8	32.9*	-0.4
SMILES	Mot1-301 SUMO	FID counter	IMP-1 inhibitor	VIM-2 inhibitor	UBC9 SUMO inh	NALP1 inh	Yeast Mot1 SUMO
NC(Cc1ccc2nonc2c1)C(=O)O (centres undefined)	3.1	-0.2	-7.2	-4.9	1.1	-13.8	·
O=S(=O)(c1ccc(C2CCCCC2)cc1)N1CCCC1	621.2*	-15.3	-3.1	-3.1	-0.8	-2.8	-0.4
Cn1c(CN2CCOCC2)nc2cc(NC(=O)COc3ccccc3)ccc21	23.4	-14.6	-2.8	-6.7	12.2	-3.7	·
Cc1nn(CC(=O)NCc2ccc(C(=O)O)cc2)c(C)c1[N+](=O)[O-]	0.3	0.9	-2.9	-3.6	-1.9	-15.9	·
CC1(C)c2[nH]c3ccccc3c2C[C@H]2C(=O)N(Cc3cccc(F)c3)C(=O)N21	447.9*	·	·	·	·	·	-1.0
Cc1ccc(/C=C/C(=O)c2ccc(O)cc2)cc1	185.2	-1.5	-2.7	-1.6	-0.3	-3.1	·
Cc1[nH]c2ccccc2c1/C=N/NC(=O)c1cccc(Br)c1	496.5*	8.0	-2.9	-4.0	-7.4	4.5	-0.1
C/C(=N\NC(=S)Nc1ccccc1)C1Cc2ccccc2C(=O)O1 (centres undefined)	393.3*	-3.0	-1.5	1.0	5.9	·	0.0
Nn1c(SCc2cc([N+](=O)[O-])cc3c2OCOC3)nnc1-c1ccccn1	530.7*	-1.4	-0.4	-1.6	10.6	6.9	0.7
Cn1c(CC(=O)c2ccc(Br)cc2)[n+](C)c2ccccc21	7.5	4.8	-2.5	-2.8	6.1	-11.5	·
Fc1ccc(-c2n[nH]c(=S)n2CC2CCCO2)cc1 (centres undefined)	392.9*	-11.2	-2.2	6.9	14.3	2.4	-0.4
CCOc1ccccc1NS(=O)(=O)c1cc2c3c(c1)CC(=O)N3CCC2	14.6	-14.5	-2.3	-0.8	6.4	16.7	·
COc1ccc(Cl)c2sc(N(CCN(C)C)C(=O)c3ccc4c(c3)OCCO4)nc12	-0.4	·	·	·	·	·	·
CCn1c(Sc2ccc(N)cc2Cl)nc2ccccc21	27.1	-21.1	-2.6	-3.1	6.4	21.5	·
COc1cccc2c1Oc1ncccc1N(C(=O)CCC(=O)NCc1cccc(C)c1)C2	-5.6	-41.0	0.3	-1.3	9.5	4.0	·
O=C(O)c1sccc1S(=O)(=O)N1CCOCC1	0.7	·	·	·	·	·	·
Cc1ccc(-c2nc3c(=O)n(-c4ccccc4)c4c(c(=O)n(C)c(=O)n4C)c3o2)cc1	796.4*	-7.1	-3.4	-2.4	23.6	9.5	0.8
O=C(/C=C/c1cccc([N+](=O)[O-])c1)NCCSCc1ccc(Cl)cc1Cl	367.6*	0.6	-2.9	-1.2	-14.7	35.5	-0.5
N#Cc1cccc2c1-c1ccccc1/C2=N/NC(N)=S	6.0	3.9	-4.0	3.4	14.6	-1.8	·
c1ccc(-c2csc(NC3CCCCC3)n2)cc1	922.7*	-19.1	0.3	-1.9	-3.3	-0.3	-0.1
C=CCn1c(=N)c(C(=O)NCCCOC)cc2c(=O)n3ccccc3nc21	602.6*	-2.5	-3.1	6.7	24.4	-6.1	0.2
COc1ccc(NC(=O)c2oc3ccccc3c2NC(=O)C2CCCO2)cc1OC (centres undefined)	·	-33.0	0.2	-0.5	22.4	8.5	·
